Assay outcomes (PubChem)
KCC2 mod: modulates chloride dependent transport by human KCC2 | Q9H2X9 | KCC2 cells, thallium flux FluoZin-2 fluorescence | B-score of Tl+ flux slope (higher = more flux/activation; lower = inhibition) at 10 µM | hit rate 2.2% among 190,000 | AID 1456;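 active = thallium flux slope and its plate-corrected score both differing from the plate sample mean at a set confidence after two filtering rounds, in either direction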;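 also: slope of fluorescence scaled to starting intensity during 10 to 20 s after thallium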
RBBP9 inh: blocks human serine hydrolase RBBP9. O75884. AID 1515. inhibition, % at 7.94 µM. hit rate 0.2% among 220,000. recombinant RBBP9, FP-Rh probe fluorescence polarization;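 active = inhibition above the campaign mean of all tested compounds plus 3 SD, cut at about 14% in these data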
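Test system: recombinant human RBBP9; Timing: 30 min then 45 min, 25 °C; Detection: fluorescence polarization; Control set: RBBP9 with DMSO as uninhibited control, no-protein wells as full inhibition; Compound dosing: one concentration, 7.94 µM nominal, 0.794% DMSO; Probe or stimulus: FP-Rh activity-based probe, 375 nM before mixing.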
ROMK mod: modulators of human ROMK potassium channel | Tet-inducible ROMK, thallium flux fluorescence; actives lie on both sides | B-score at 10 µM | hit rate 2% among 130,000;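 active = signal ratio slope over the read window, or its plate-corrected B-score, at least 3 SD from the plate mean, either direction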;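 also: B-score of the F/F0 ratio slope over 7 to 12 s after thallium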
14-3-3 Bad PPI: disrupts binding of bovine 14-3-3 zeta to phospho-Bad peptide | TR-FRET 14-3-3zeta/Dy647-pBad peptide displacement, 1 h | inhibition, % at 21.7 µM | hit rate 0.71% among 220,000;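 active = inhibition above about 70%, limit read from the data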
Target sequence (P63103 whole entry, looked up): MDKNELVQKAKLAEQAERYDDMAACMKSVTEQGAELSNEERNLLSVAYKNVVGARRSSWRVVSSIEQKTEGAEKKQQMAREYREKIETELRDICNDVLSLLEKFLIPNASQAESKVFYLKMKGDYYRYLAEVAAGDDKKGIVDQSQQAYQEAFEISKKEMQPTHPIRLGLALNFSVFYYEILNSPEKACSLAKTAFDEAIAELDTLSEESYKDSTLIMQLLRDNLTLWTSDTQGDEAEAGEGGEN
p47phox inh: blocks human p47phox regulatory protein of NADPH oxidases | hit rate 0.53% among 220,000 | AID 1274 | P14598 | inhibition, % at 24.7 µM | p47phox/p22phox peptide binding, fluorescence polarization, 2 h;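 active = inhibition above about 30%, limit read from the data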
Target sequence (P14598 whole entry, looked up): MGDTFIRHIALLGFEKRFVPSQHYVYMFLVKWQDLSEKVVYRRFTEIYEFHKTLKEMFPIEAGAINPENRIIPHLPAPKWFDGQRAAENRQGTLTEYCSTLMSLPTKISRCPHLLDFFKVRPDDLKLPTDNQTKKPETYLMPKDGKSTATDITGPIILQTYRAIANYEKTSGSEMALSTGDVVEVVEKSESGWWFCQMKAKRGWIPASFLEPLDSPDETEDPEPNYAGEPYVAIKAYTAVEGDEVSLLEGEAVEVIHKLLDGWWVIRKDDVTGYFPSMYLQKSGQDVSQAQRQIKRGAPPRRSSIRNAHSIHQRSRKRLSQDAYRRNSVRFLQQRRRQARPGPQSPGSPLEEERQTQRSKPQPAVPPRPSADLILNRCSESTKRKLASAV
WT yeast gro inh: growth inhibition of WT yeast, mitochondrial fusion screen | mitochondrial fusion phenotypic screen, WT strain | inhibition, % at 10 µM | hit rate 2.1% among 190,000; in the data active = inhibition above about 58%; tested in S. cerevisiae
ROMK hit retest: retested hit modulating human ROMK potassium channel | shares compounds with ROMK mod | normalized thallium flux (F/F0 slope) at 10 µM | ROMK thallium flux, fluorescence ratio; stronger effect = lower value | hit rate 54% among 3,000;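 active = Flux at 10 µM at least 3 SD below or above vehicle control mean in one or both replicates; inconclusive = no clear call, values can overlap the other calls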
Large screens that a line does not name were inactive (follow-up assays come after a bar, where shown). This is a sample that favours compounds with a hit; in the whole collection about 5.8% have one here.

COc1ccc(N2C(=O)c3ccccc3NC2c2ccc(OC)c(CSc3ccccn3)c2)cc1 (stereo not drawn)	none (no result: KCC2 mod, ROMK mod)
CC(C(=O)Nc1ccc(F)c(F)c1F)N(C)CC(=O)Nc1ccccc1Br (stereo not drawn)	none (no result: ROMK mod)
COCCNC(=O)/C(C#N)=C/c1c(F)cccc1Cl	ROMK mod -3.7 | ROMK hit retest 0.037
COc1cccc(/C=C/C(=O)OCC(=O)NCCc2ccccc2)c1	none (no result: ROMK mod)
O=S(=O)(NCc1ccco1)c1cccc2cccnc12	ROMK mod 1.3 | ROMK hit retest inactive
COc1ccc(-n2cc(C(=O)O)c(=O)cc2C)cc1	none (no result: ROMK mod)
CCCCC(CC)CNC(=O)CCS(=O)(=O)c1cccc2nonc12 (stereo not drawn)	none (no result: ROMK mod) | ROMK hit retest inconclusive
C=CCn1c(SCc2c(C)noc2C)nc2cc(C(=O)O)ccc2c1=O	ROMK mod 6 | ROMK hit retest inconclusive
CCCOCc1ccc(O)c2ncccc12	none (no result: ROMK mod, WT yeast gro inh)
Cc1cc([N+](=O)[O-])cc(/C=N\NC(=O)C2COc3ccccc3O2)c1O (stereo not drawn)	none (no result: WT yeast gro inh)
CCOc1ccc(-c2nc[nH]c2[N+](=O)[O-])cc1	none
O=C(CC1Nc2ccccc2NC1=O)c1ccccc1 (stereo not drawn)	none
O=c1[nH]c2ccc(S(=O)(=O)NCCO)cc2[nH]1	ROMK mod 1.5 | ROMK hit retest inactive
CN1C(=S)N(c2cccnc2)C(=O)/C1=C\c1ccc(C(C)(C)C)cc1	none
Cc1ccc(O)c(C(=O)c2cnn(C(=O)Cc3csc(C)n3)c2)c1	ROMK mod -6.7 | ROMK hit retest inactive
CC(C)(C)c1ccc(N2C(=N)SCC2=O)cc1	ROMK mod -9.3 (no result: WT yeast gro inh) | ROMK hit retest 0.041
CC1=NOC(=O)/C1=C\c1ccc(-c2cccc(Cl)c2)o1	none (no result: ROMK mod)
O=C(NCC1(c2ccccc2)CCOCC1)c1cccs1	none
C/C(Cc1ccccc1)=N\NC(=O)CNC(=O)c1ccc(Cl)cc1Cl	none (no result: ROMK mod, WT yeast gro inh)
Cc1cc(NC(=O)c2cc3cccc([N+](=O)[O-])c3[nH]2)ccc1F	none (no result: WT yeast gro inh)
Cc1cccc(OCC(=O)Nc2ccccc2C(=O)N2CCOCC2)c1	ROMK mod 3.1 | ROMK hit retest inconclusive
CC(C)CCN1CCN(Cc2ccon2)CC1CCO (stereo not drawn)	none
COCC(=O)O[C@]1(CCN(C)CCCc2nc3ccccc3[nH]2)CCc2cc(F)ccc2[C@@H]1C(C)C	none (no result: RBBP9 inh, ROMK mod, WT yeast gro inh) | ROMK hit retest 0.061
O=C(NCCC1=CCCCC1)c1ccc(Cl)c(S(=O)(=O)N2CCOCC2)c1	none (no result: ROMK mod)
CC12COC3(C(=O)Nc4ccc(F)cc4)CC1CCC32C (stereo not drawn)	none (no result: ROMK mod)
O=C(N/N=C\c1c(O)ccc2ccccc12)c1ccc(S(=O)(=O)N2CCCCC2)cc1	ROMK mod -3.8 | ROMK hit retest 0.051
Cc1nn(Cc2ccccc2)c2c1C(c1ccc(Cl)cc1)C(C#N)=C(N)O2 (stereo not drawn)	ROMK mod -2.9 | ROMK hit retest 0.059
COc1ccc(NS(=O)(=O)c2cc(NC(=O)c3ccc(C)s3)ccc2N2CCOCC2)cc1	none (no result: ROMK mod, WT yeast gro inh)
N#Cc1c(N)n(CCOC(=O)c2cccc(Br)c2)c2nc3ccccc3nc12	none | ROMK hit retest inactive
C=CCN1C(c2ccc(Br)cc2)=CS/C1=C(/C#N)c1nnc(N2CCOCC2)n1-c1ccccc1	ROMK mod -3.9 | ROMK hit retest 0.057
O=C1C2C3C=CC(C3)C2C(=O)N1Nc1c(Cl)cc(Cl)cc1Cl (stereo not drawn)	none
CC(C)NC(=O)c1nn(C)c2ccccc12	none
Cc1ccc2cc(C#N)c(NCCNC(=S)NCCCN(C)C)nc2c1C	ROMK mod -3.1 | ROMK hit retest 0.057
CCCCOC(=O)CCNc1n[nH]c(=O)[nH]c1=O	none (no result: ROMK mod) | ROMK hit retest inactive
Cc1nc2cc(F)ccc2n1C1CCN(S(=O)(=O)c2ccccc2)CC1	ROMK mod -6.1 | ROMK hit retest inconclusive
CCOc1ccc(C2c3c(oc4ccccc4c3=O)C(=O)N2c2ccccn2)cc1OC (stereo not drawn)	none (no result: KCC2 mod, RBBP9 inh, ROMK mod, 14-3-3 Bad PPI, p47phox inh)
COc1ccc(N2CCN(C3CC(=O)N(Cc4ccccc4)C3=O)CC2)cc1 (stereo not drawn)	none
CN1C(=S)N(c2cccnc2)C(=O)/C1=C\c1ccc(N(C)C)cc1	ROMK mod -5.5, 14-3-3 Bad PPI 79, p47phox inh 86 | ROMK hit retest 0.041
COc1ccc(OC)c(C2CC(c3c(-c4ccccc4)c4cc(Cl)ccc4[nH]c3=O)=NN2S(C)(=O)=O)c1 (stereo not drawn)	none (no result: ROMK mod) | ROMK hit retest inconclusive
O=C(/C=C/c1cn(CC(O)CN2CCCCC2)c2ccccc12)c1ccccc1 (stereo not drawn)	none (no result: ROMK mod, WT yeast gro inh) | ROMK hit retest 0.057
O=C(O)CCN1C(=O)/C(=C\c2cccc(OCC(=O)Nc3ccc(Cl)cc3)c2)SC1=S	none (no result: ROMK mod, WT yeast gro inh) | ROMK hit retest 0.053
COc1nccnc1NS(=O)(=O)c1ccc(N=Cc2c(C)[nH]n(-c3ccc(C)c(C)c3)c2=O)cc1	ROMK mod 2.3 (no result: KCC2 mod) | ROMK hit retest inactive
CC(=O)NCC(=O)OC(C)C(=O)Nc1ccc(C(C)=O)cc1 (stereo not drawn)	none (no result: ROMK mod) | ROMK hit retest inactive
O=C(COC(=O)c1ccccn1)Nc1ccc2c(c1)OCO2	none
O=Cc1ccc(-c2ccccc2OC(F)(F)F)o1	ROMK mod 3.8 (no result: KCC2 mod) | ROMK hit retest 0.11
O=C(O)c1cc(N2C(=O)C3CC=CCC3C2=O)ccc1NCc1cccnc1 (stereo not drawn)	ROMK mod 2.6 | ROMK hit retest inactive
CCCN(C(=O)CSc1nnnn1C)C1CCS(=O)(=O)C1 (stereo not drawn)	none | ROMK hit retest inactive
COCCNC(=O)/C(C#N)=C/c1ccc(OCc2ccc(F)cc2)cc1	none
C=CC(c1ccccc1)C(C(=O)c1ccccc1)N(C)C (stereo not drawn)	none
S=c1[nH]nc(-c2cnccn2)n1-c1ccccc1	none
COc1cccc(C(=O)N(C)c2nnc(-c3ccncc3)s2)c1	none (no result: ROMK mod) | ROMK hit retest inactive
CC(=O)Nc1ccccc1OCc1cnc(Cl)s1	none
Cc1cccc(-n2c3nc(=O)[nH]c(=O)c-3cc3cc([N+](=O)[O-])ccc32)c1	ROMK mod -2.8 | ROMK hit retest 0.048
COc1ccc(C2=NOC(C(=O)NCc3ccco3)C2)cc1 (stereo not drawn)	ROMK mod 3.89 | ROMK hit retest inconclusive
COc1ccc(-n2c(O)c(/C=N/NS(=O)(=O)c3ccc(C)cc3)c3ccccc3c2=O)cc1OC	ROMK mod -5 | ROMK hit retest inconclusive
COc1ccc(Cn2c(=O)[nH]c3cc(C(=O)N4CCN(c5ccccn5)CC4)ccc3c2=O)cc1	none
COc1ccc(CNS(=O)(=O)c2ccc3c(c2)CCN3C(=O)C2CC2)cc1	none
Nc1ncnc(Oc2ccccc2F)c1[N+](=O)[O-]	none
Cc1nnc(NC(=O)NC(C)N2C(=O)C3C4C=CC(C4)C3C2=O)s1 (stereo not drawn)	none (no result: ROMK mod)
